In data set [1] the test system is HeLa. Description: Antiproliferative activity against human HeLa cells after 24 hrs by crystal violet staining-based method. It counts as functional, cell-based. Summed up: (§1)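 Cells were cultured in RPMI-1640 with 5% newborn calf serum and benzylpenicillin at 37 °C, 5% CO2, and used in exponential growth. Cells were seeded at 7500/well, grown 24 h, then exposed to a concentration range. Controls received 1% DMSO vehicle. After 24 h, growth was read by crystal violet staining as absorbance at 590 nm, and IC50 was derived.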

Data set [2] deals with Ca-Ski. Description: Antiproliferative activity against human CaSki cells after 24 hrs by crystal violet staining-based method. The format is functional, cell-based. Summed up:
as §1

The nature of data set [3]: (§2) Antiproliferative activity against human ViBo cells after 24 hrs by crystal violet staining-based method. The format is functional, cell-based. Summed up:
as §1

The next data set relates to ViBo. The data set is described as §2. It counts as functional, cell-based. The essentials:
as §1

Data set [4] concerns HeLa. Description: Cytotoxicity against human HeLa cells assessed as LDH release at antiproliferative IC50 after 24 hrs. The format is cell-based. The essentials:
(§3)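 Membrane damage was measured as LDH released into the culture supernatant 24 h after treatment; Triton X-100 lysis served as the total-lysis reference and DMSO as the vehicle control. For HeLa, CaSki and ViBo, 7500 cells/well were seeded and the medium was replaced after 24 h before treatment. Data are mean ± SD of three independent experiments in triplicate, analyzed by ANOVA with Tukey's test.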

For data set [5], the system named is Ca-Ski. Description: Cytotoxicity against human CaSki cells assessed as LDH release at antiproliferative IC50 after 24 hrs. The format is cell-based. The essentials:
as §3
In general terms: LDH in the medium is a marker of cell lysis.

A short description of data set [6]: Cytotoxicity against human ViBo cells assessed as LDH release at antiproliferative IC50 after 24 hrs. It counts as cell-based. Summed up: as §3
The next data set concerns PBMC. Description: Antiproliferative activity against PHA-stimulated and CFSE-labeled human PBMC assessed as proliferation of enriched lymphocyte population at antiproliferative IC50 after 72 hrs by flow cytometric analysis (reference value: 90.13%). It counts as cell-based. Summed up:
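Enriched lymphocytes from a normal blood donor were obtained by removing cells adherent after 1 h at 37 °C, 5% CO2, then resuspended in RPMI-1640 at 1 × 10⁶ cells/mL. Cells were CFSE-labeled for 15 min at room temperature in the dark, PHA-stimulated and/or treated, and plated at 2 × 10⁵ cells/well with five replicates. After 72 h at 37 °C, cells were PBS-washed, fixed in 1% formaldehyde, and analyzed by flow cytometry (≥20,000 events).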
In general terms: In flow cytometry, cells or beads pass a laser one at a time.

A short description of data set [7]: Cytotoxicity against human lymphocytes assessed as LDH release at antiproliferative IC50 after 24 hrs. The format is cell-based. The conditions noted are these: lymphocyte. Summed up:
as §3

Results on three compounds are retold here after ChEMBL document CHEMBL2069284, “Synthesis and selective anticancer activity of steroidal glycoconjugates” (Eur J Med Chem, 2012).

What is called IC50 is the point on the concentration scale where inhibition reaches its midpoint. The low end stands for inhibition by little substance, the high end for a need for much substance.

Regarding `C[C@@H]1CC[C@@]2(OC1)O[C@H]1C[C@H]3[C@@H]4CC=C5C[C@@H](O[C@@H]6O[C@H](CO)[C@@H](O)[C@H](O)[C@H]6N)CC[C@]5(C)[C@H]4CC[C@]3(C)[C@H]1[C@@H]2C.Cl`, the IC50 in the data set with HeLa [1] turned out to be 41 µM; in the data set with Ca-Ski [2], 41 µM; in data set [3], 82 µM. Moreover, the inhibition entry in the data set on HeLa [1], with Ca-Ski [2] and in the data set on ViBo was “Dose-dependent effect” throughout. In addition, the Activity result in the data set on HeLa [4] is recorded as “Non-toxic”; in the data set with Ca-Ski [5] it was “Non-toxic”; in [6], “Non-toxic”; in the data set on PBMC, 78.76%; in [7], “Non-toxic”.
Turning to `CC(=O)N[C@H]1[C@H](O[C@H]2CC[C@@]3(C)C(=CC[C@H]4[C@@H]5C[C@@H]6O[C@]7(CC[C@@H](C)CO7)[C@@H](C)[C@@H]6[C@@]5(C)CC[C@@H]43)C2)O[C@H](CO)[C@@H](O)[C@@H]1O`, the figures for the IC50 (in the data set on HeLa [1]; in the data set on Ca-Ski [2]; in [3]) were 81 µM, 80 µM and 81 µM, respectively. In addition, the inhibition result in the data set with HeLa [1], in the data set with Ca-Ski [2] and in the data set with ViBo was “Dose-dependent effect” each time. Further, the Activity result was “Non-toxic” in the data set with HeLa [4]; “Non-toxic” in the data set on Ca-Ski [5]; “Non-toxic” in data set [6]; 72.58% in the data set with PBMC; “Non-toxic” in data set [7].
Regarding `CC(=O)N[C@H]1[C@H](O[C@H]2CC[C@@]3(C)[C@@H](CC[C@@H]4[C@@H]3CC(=O)[C@]3(C)[C@@H]5[C@H](C[C@@H]43)O[C@]3(CC[C@@H](C)CO3)[C@H]5C)C2)O[C@H](CO)[C@@H](O)[C@@H]1O`, the IC50 in the data set on HeLa [1] is 129 µM; in the data set with Ca-Ski [2], 136 µM; in data set [3], above 142 µM. In addition, the inhibition result in the data set on HeLa [1], with Ca-Ski [2] and in the data set on ViBo was “Dose-dependent effect” throughout. Further, the Activity entry in the data set with HeLa [4] is reported as “Non-toxic”; in the data set with Ca-Ski [5] it was “Non-toxic”; in data set [6], “Non-toxic”; with PBMC, 75.59%; in [7], “Non-toxic”.
